# Results as given in publication PMC3525873 (British Journal of Pharmacology, 2012).
# Key:
# Type in all cases: cell-based
# [1] = biological target: STIM1/Orai1-mediated SOCE (Rattus norvegicus, UniProt Q5M848); experiment: Fura-2 Ca2+ re-addition, thapsigargin-depleted native RBL-2H3 cells
# How it was run: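 Native RBL-2H3 cells were loaded with 2 μM Fura-2-AM for 45 min and perfused in Ca2+-free extracellular solution at room temperature. Stores depleted with 1 μM thapsigargin for 5 min. Test compound present ≥5 min before and throughout. Ca2+ entry evoked by 2 mM Ca2+ re-addition; 340/380 nm ratio read (510 nm emission). Inhibition expressed as % of control peak entry. IC50 by 4-parameter logistic fit; 3–5 experiments, 29–80 cells.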
# TRPC3 = biological target: T1, TRPC3 (Homo sapiens, UniProt Q13507); experiment: Patch-clamp of TRPC3 currents in HEK293 cells transiently expressing TRPC3
# T1 sequence (Q13507 74-921 limits assumed): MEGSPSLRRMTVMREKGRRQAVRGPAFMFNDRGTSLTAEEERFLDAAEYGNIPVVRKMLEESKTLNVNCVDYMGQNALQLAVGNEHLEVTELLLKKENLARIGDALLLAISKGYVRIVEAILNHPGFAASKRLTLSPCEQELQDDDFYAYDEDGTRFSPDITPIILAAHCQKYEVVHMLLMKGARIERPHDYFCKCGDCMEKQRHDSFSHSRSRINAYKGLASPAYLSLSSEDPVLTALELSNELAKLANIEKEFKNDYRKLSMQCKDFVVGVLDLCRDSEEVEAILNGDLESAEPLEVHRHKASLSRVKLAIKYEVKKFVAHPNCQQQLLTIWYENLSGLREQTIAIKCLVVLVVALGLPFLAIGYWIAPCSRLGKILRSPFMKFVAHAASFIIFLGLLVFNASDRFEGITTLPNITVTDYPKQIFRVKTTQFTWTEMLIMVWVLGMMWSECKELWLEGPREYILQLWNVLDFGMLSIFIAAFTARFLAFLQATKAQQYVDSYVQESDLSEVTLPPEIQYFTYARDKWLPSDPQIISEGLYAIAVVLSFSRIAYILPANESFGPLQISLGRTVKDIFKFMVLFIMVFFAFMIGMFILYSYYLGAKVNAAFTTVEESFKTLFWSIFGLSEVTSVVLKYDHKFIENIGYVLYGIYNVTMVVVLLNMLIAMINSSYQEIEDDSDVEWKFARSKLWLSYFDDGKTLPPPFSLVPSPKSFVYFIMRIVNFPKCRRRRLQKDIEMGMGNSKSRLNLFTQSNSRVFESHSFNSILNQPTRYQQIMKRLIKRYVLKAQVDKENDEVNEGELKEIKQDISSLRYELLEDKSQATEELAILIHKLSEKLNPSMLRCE
# TRPC4beta = biological target: T2, TRPC4beta (Homo sapiens, UniProt Q9UBN4); experiment: Fura-2 Ca2+ entry in HEK293 cells overexpressing TRPC4beta-YFP
# T2 sequence (Q9UBN4 1-893 isoform Q9UBN4-2): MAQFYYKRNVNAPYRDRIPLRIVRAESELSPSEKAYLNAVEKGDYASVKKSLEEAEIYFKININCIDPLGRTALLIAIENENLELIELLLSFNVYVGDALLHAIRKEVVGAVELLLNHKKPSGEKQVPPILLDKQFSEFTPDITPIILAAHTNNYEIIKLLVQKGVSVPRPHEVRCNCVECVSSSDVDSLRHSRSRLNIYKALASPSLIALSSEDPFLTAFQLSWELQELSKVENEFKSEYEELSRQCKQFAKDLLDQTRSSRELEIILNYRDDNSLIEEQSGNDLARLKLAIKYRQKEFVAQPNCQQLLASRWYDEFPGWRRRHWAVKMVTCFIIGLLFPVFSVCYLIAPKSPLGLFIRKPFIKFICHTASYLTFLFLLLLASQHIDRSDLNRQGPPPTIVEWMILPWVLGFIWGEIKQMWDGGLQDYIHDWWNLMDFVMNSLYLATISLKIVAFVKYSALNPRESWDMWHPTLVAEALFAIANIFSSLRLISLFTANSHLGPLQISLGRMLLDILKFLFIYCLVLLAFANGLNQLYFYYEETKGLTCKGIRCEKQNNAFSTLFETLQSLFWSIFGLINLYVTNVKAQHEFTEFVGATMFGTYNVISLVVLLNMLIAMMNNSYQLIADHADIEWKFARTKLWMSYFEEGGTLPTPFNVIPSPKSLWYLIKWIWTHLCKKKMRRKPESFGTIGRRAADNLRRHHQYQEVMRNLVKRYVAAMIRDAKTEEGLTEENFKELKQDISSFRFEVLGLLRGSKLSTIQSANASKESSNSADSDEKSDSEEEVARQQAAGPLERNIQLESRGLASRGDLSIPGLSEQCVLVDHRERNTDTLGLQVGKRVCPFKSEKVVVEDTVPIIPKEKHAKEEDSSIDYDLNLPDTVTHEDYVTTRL
# TRPC5 = biological target: T3, TRPC5 (Homo sapiens, UniProt Q9UL62); experiment: Fura-2 Ca2+ entry in HEK293 cells overexpressing YFP-TRPC5
# T3 sequence (Q9UL62 1-973): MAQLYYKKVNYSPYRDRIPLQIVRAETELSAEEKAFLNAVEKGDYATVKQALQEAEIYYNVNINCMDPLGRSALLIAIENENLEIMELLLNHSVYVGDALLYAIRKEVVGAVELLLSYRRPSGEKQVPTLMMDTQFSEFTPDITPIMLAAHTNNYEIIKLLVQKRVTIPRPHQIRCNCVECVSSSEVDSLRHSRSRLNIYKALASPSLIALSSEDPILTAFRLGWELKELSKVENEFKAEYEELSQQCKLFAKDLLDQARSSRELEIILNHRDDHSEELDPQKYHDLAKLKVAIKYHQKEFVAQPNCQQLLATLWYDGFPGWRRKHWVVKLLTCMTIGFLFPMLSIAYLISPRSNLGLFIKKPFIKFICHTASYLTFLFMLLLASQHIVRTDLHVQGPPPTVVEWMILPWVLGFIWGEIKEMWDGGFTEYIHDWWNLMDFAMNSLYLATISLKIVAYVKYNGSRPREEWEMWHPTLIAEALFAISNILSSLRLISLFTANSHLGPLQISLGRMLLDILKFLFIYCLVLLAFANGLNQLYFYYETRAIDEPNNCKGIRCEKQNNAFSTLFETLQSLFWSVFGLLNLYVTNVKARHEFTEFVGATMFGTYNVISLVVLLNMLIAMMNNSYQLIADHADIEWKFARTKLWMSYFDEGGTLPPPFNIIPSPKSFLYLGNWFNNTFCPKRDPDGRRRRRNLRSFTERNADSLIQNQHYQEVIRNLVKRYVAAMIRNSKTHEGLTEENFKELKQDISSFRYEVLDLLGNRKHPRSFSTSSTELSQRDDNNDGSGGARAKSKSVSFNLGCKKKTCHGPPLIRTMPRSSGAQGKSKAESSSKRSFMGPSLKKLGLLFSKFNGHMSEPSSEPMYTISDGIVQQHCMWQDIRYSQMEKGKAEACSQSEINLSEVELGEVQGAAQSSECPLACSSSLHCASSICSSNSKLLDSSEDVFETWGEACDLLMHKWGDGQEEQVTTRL
# Sequence of STIM1/Orai1-mediated SOCE (Q5M848 whole entry, the tested form may be a part): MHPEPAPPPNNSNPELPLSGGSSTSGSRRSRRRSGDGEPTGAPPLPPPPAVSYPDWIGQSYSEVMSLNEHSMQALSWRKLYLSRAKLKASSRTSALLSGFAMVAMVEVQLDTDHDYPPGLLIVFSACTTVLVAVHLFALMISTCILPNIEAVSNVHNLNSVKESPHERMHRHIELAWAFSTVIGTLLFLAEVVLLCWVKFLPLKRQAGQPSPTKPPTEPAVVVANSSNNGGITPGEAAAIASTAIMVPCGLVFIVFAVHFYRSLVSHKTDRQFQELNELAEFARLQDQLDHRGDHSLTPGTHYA
smiles,measurement,setting,value
"Cc1ccc(S(=O)(=O)Nc2ccc(-n3nc(C(F)(F)F)cc3C(F)(F)F)cc2)cc1 [Pyr10, N-(4-(3,5-bis(trifluoromethyl)-1H-pyrazole-1-yl)phenyl)-4-methylbenzenesulfonamide]",Reduction of Ca2+ entry (Orai-mediated),[1]; 3 μM,30%
same,Effect on TRPC3 Ca2+ entry-mediating conductance,"TRPC3; 3 μM pre-incubation, carbachol",eliminated TRPC3 currents
same,Effect on OAG-induced TRPC3 membrane currents,"TRPC3; 3 μM, OAG 100 μM",potently blocks DAG-mediated TRPC3 membrane currents
same,IC50,TRPC4beta,> 10 µM
same,IC50,TRPC5,> 10 µM
"O=C(Nc1ccc(-n2nc(C(F)(F)F)cc2C(F)(F)F)cc1)c1ccncc1F [Pyr6, N-(4-(3,5-bis(trifluoromethyl)-1H-pyrazole-1-yl)phenyl)-3-fluoroisonicotinamide]","Higher potency in SOCE model than in TRPC3-ROCE model, orders of magnitude",[1]; RBL-2H3 SOCE vs TRPC3 ROCE,1.58 OM
same,Higher potency in SOCE model than in TRPC3-ROCE model,"[1]; ratio of IC50 values, RBL-2H3 SOCE vs TRPC3 ROCE",37 fold
same,TRPC3 currents remaining,"TRPC3; 3 μM, percent of control",52%
same,IC50,TRPC4beta,> 10 µM
same,IC50,TRPC5,> 10 µM
